Where only a bound is given, the exact number is not on record here.

The term logD denotes lipophilicity at a set pH, counting ionised and neutral species. One may read the IC50 as the concentration that inhibits the measured activity by half. The inhibition is the relative decrease from the control value, in per cent. Broadly, the solubility is the concentration that dissolves in the medium under given conditions.

A short description of data set [1]: Partition coefficient (logD7.4). Particulars: octanol/water.
Data set [2] has as its target T1, Renin (Homo sapiens, UniProt P00797).
T1 sequence (P00797 whole entry): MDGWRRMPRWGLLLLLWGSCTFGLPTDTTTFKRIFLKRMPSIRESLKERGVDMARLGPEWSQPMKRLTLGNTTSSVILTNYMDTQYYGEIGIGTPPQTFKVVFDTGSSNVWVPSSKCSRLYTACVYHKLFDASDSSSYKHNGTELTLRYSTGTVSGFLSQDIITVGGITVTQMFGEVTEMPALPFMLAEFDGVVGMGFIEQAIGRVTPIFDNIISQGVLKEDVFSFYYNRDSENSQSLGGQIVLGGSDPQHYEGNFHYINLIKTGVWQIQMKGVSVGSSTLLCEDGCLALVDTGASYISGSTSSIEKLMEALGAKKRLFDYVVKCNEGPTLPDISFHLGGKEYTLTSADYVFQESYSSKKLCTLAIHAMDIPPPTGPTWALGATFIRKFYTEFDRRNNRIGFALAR
Description: Inhibitory activity against human plasma renin. The format is cell-free.

For another data set, the target named is T2, Renin (Homo sapiens) (UniProt P00797).
T2 sequence (whole entry): T1 sequence (P00797 whole entry)
Description: Inhibitory activity against monkey plasma renin was determined at 10e-5 M concentration. The format is cell-free. The conditions noted are these: Cercopithecidae, target entry is the homologue from another species. In a few lines: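 Angiotensin I generated from monkey plasma (native renin and angiotensinogen) with maleate buffer pH 6.0, PMSF and inhibitor in DMSO, 60 min at 37 °C. Percent inhibition estimated against DMSO vehicle control tubes. Plasma renin activity 3–8 ng AI/mL per h.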

The target in data set [3] is T3, Cathepsin D (Bos taurus, UniProt P80209).
T3 sequence (P80209 whole entry): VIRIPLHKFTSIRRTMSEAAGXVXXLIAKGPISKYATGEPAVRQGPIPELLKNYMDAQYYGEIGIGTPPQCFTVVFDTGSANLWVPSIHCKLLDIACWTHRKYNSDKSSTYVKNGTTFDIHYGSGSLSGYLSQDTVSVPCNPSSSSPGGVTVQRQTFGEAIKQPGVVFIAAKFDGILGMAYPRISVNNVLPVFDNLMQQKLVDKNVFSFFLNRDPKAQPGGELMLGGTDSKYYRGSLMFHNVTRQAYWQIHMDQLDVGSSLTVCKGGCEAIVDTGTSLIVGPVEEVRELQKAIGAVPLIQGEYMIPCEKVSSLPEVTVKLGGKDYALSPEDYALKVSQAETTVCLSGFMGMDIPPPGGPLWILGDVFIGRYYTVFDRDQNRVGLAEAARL
The experiment in a line: (§1) Inhibitory activity against bovine cathepsin D was determined. The essentials:
(§2)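 Bovine cathepsin D activity assayed in duplicate as hydrolysis of bovine hemoglobin (2× crystallized) at pH 3.2, 37 °C. Net absorbance at 280 nm read in acid-precipitated supernatants of inhibited vs uninhibited controls. IC50 from six inhibitor concentrations by nonlinear regression.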

For data set [4], the target named is T1, Renin. The experiment in a line: Inhibitory activity against monkey plasma renin. The format is cell-free, Cercopithecidae. The conditions noted are these: target entry is the homologue from another species. In a few lines:
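Plasma from salt-depleted, furosemide-treated monkeys (native renin and angiotensinogen) incubated with maleate buffer (pH 6.0), PMSF and inhibitor in DMSO for 60 min at 37 °C. Plasma renin activity was 3–8 ng AI/mL per h. Percent inhibition was taken vs DMSO vehicle tubes, and IC50 from six concentrations by nonlinear regression.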

A short description of data set [5]: solubility in phosphate buffer at pH 7.4. The format is physicochemical.
Data set [6] deals with T3, Cathepsin D. Description: Inhibitory activity against bovine Cathepsin D was determined. The essentials: as §2
Data set [7] concerns the target T1, Renin. The experiment in a line: Inhibitory activity against human plasma renin; G means not measured. The format is cell-free.
Another data set addresses T4, Cathepsin D (Bos taurus) (UniProt P80209).
T4 sequence (whole entry): T3 sequence (P80209 whole entry)
Described as §1. Particulars: concentration not given here. The essentials:
as §2

The molecule `CCC(C)CNC(=O)C[C@H](O)C(CC(C)C)NC(=O)C(CCCCNP(=O)(Oc1ccccc1)Oc1ccccc1)NC(=O)C(Cc1cccc2ccccc12)Cc1cccc2ccccc12` (some centres undefined) registered a logD in [1] (pH 7.4) of 7.88. Moreover, half-maximal inhibition on Renin [2] (IC50) required 740 nM. Besides, the inhibition against Renin (Homo sapiens) came to 48%.
Regarding `CCC(C)CNC(=O)C[C@H](O)C(CC(C)C)NC(=O)C(CCCCC/N=C(\N)N[N+](=O)[O-])NC(=O)C(Cc1cccc2ccccc12)Cc1cccc2ccccc12` (some centres undefined), the logD in data set [1] (pH 7.4) came to 5.1. In addition, the IC50 was 1470 nM on Cathepsin D [3], 20 nM against Renin [4] and 26 nM against Renin [2].
For `CCC(C)CNC(=O)C[C@H](O)C(CC(C)C)NC(=O)C(CCCCNS(=O)(=O)c1ccc(C)cc1)NC(=O)C(Cc1cccc2ccccc12)Cc1cccc2ccccc12` (some centres undefined), in data set [1] (pH 7.4, logD), the log distribution coefficient (logD) was determined as 6.7. Besides, at Renin [2], the midpoint of inhibition, the IC50, lay at 3000 nM. On Renin (Homo sapiens), this molecule returned an inhibition of 48%.
Take `CCC(C)CNC(=O)C[C@H](O)C(CC(C)C)NC(=O)C(CCCC/N=C(/S)NC)NC(=O)C(Cc1cccc2ccccc12)Cc1cccc2ccccc12` (some centres undefined): in [5], the solubility is less than 10 µg/mL. In [1] (pH 7.4, logD), this molecule displayed a pH-dependent lipophilicity (logD) of 5.71. In addition, the IC50 worked out at 781 nM at Cathepsin D [6], 23 nM against Renin [4] and 13 nM against Renin [2].
Take `CCC(C)CNC(=O)C[C@H](O)C(CC(C)C)NC(=O)C(CC#CCNC(C)=O)NC(=O)C(Cc1cccc2ccccc12)Cc1cccc2ccccc12` (stereo in doubt; 55a): the logD in data set [1] (pH 7.4, logD) came out at 5.32. Also, the results for the IC50 at Cathepsin D [3], against Renin [4] and on Renin [7] were 78 nM, 4.6 nM and 2 nM, respectively.
As to `C/N=C(\S)NCCCCC(NC(=O)C(Cc1cccc2ccccc12)Cc1cccc2ccccc12)C(=O)NC(CC(C)C)[C@@H](O)CC(=O)NC(CC(C)C)C(=O)NCc1ccccc1` (some centres undefined), in [5], the solubility is less than 10 µg/mL. In [1] (pH 7.4, logD), this molecule registered a logD of 6.7. The IC50 is 99 nM at Renin [4] and 60 nM against Renin [2].
With `NCCC1CN(C(=O)C[C@H](O)C(CC2CCCCC2)NC(=O)C(CC#CC/N=C(/N)N[N+](=O)[O-])NC(=O)C(Cc2cccc3ccccc23)Cc2cccc3ccccc23)CCO1` (some centres undefined), the inhibition on Cathepsin D (Bos taurus) was determined as 0.7%.
At Cathepsin D (Bos taurus), `CC(=O)NCC#CCC(NC(=O)C(Cc1cccc2ccccc12)Cc1cccc2ccccc12)C(=O)NC(CC1CCCCC1)[C@@H](O)CC(=O)N1CCOC(CCN)C1` (some centres undefined) returned an inhibition of 0.3%. Further, inhibition on Renin [4] was half-maximal at 9 nM (IC50).
In turn, `CCC(C)CNC(=O)C[C@H](O)C(CC1CCCCC1)NC(=O)C(CCCC/N=C(/S)NC)NC(=O)C(Cc1cccc2ccccc12)Cc1cccc2ccccc12` (some centres undefined) had a logD in data set [1] (pH 7.4, logD) of 6.63. Moreover, the IC50 on Cathepsin D [3] amounted to 3200 nM; against Renin [4] it was 47 nM.

Source of the values: ChEMBL document CHEMBL1125654, “New inhibitors of human renin that contain novel replacements at the P2 site” (J Med Chem, 1991).
